Assay results from paper PMC8612216 (Proceedings of the National Academy of Sciences of the …, 2021).

Experiments:
NFP = target: T1, NFP (Medicago truncatula, UniProt Q0GXS4); experiment: MST steady-state binding to fluorescently labeled NFP; settings: ligand 0.6 to 20,000 nM, NFP 12.5 to 50 nM
T1 sequence (Q0GXS4 28-246): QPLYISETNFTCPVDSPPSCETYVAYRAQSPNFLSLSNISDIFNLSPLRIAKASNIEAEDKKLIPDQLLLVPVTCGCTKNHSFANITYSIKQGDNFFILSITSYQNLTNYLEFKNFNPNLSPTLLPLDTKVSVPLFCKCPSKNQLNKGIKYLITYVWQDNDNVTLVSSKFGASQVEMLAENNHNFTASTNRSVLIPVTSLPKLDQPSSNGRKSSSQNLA
How it was run: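 Microscale thermophoresis using NHS blue dye-labelled NFP ectodomain (insect cell-expressed) held at a constant 12.5–50 nM. Ligands were S. meliloti succinoglycan (EPS-I) and maltodextrin, each titrated from 0.6 to 20,000 nM. Steady-state binding signal was recorded.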

NFR5 ectodomain = target: T2, NFR5 ectodomain (Lotus japonicus, UniProt Q70KR1); experiment: BLI binding of NFR5 ectodomain; settings: analyte 100 to 1.56 µM
T2 sequence (Q70KR1 29-242): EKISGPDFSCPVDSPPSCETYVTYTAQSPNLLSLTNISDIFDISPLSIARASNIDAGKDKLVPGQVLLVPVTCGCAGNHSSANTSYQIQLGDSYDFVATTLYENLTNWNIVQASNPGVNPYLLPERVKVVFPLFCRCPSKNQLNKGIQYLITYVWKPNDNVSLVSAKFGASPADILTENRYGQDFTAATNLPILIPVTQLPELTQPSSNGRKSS

CERK1 = target: T3, CERK1 (Arabidopsis thaliana, UniProt A8R7E6); experiment: BLI kinetics of CERK1 ectodomain binding to chitin fragment
T3 sequence (A8R7E6 24-232 limits assumed): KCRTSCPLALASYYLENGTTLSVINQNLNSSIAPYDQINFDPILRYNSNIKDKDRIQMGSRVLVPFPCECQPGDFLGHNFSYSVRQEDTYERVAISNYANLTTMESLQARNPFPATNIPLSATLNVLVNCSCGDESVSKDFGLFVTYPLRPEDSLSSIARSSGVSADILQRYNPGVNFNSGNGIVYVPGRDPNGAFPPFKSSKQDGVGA

[1] = target: T4, engineered LYS11 (ENG-LYS11) (Lotus japonicus, UniProt D3KTZ8); experiment: BLI binding of engineered LYS11 ectodomain; settings: ENG-LYS11, analyte 100 to 1.56 µM
T4 sequence (D3KTZ8 28-247): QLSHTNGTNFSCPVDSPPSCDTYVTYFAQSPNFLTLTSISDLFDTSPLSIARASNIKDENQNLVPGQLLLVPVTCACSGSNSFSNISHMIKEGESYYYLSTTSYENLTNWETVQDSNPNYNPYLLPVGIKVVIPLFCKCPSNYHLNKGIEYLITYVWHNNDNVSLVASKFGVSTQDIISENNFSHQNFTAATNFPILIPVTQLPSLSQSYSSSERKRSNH

Compound	binding to NFP (NFP)	Kd (NFR5 ectodomain)	binding kinetics (CERK1)	Kd [1]
maltodextrin	unable to bind			
S. meliloti succinoglycan [EPS-I]	unable to bind			
N[C@H]1[C@H](O[C@H]2[C@H](O)[C@@H](N)[C@H](O[C@H]3[C@H](O)[C@@H](N)[C@H](O[C@H]4[C@H](O)[C@@H](N)[C@H](O[C@H]5[C@H](O)[C@@H](N)C(O)O[C@@H]5CO)O[C@@H]4CO)O[C@@H]3CO)O[C@@H]2CO)O[C@H](CO)[C@@H](O)[C@@H]1O (some centres unmarked) [CO5, chitopentaose]		does not bind	fast association and dissociation rates	completely lost the ability to bind
